Beta apoptosis – beta cell apoptosis inhibition | AID 435005 | INS-1E cytokine-induced death, ATP luminescence, 48 h; percent of positive-control rescue, neutral wells zero | actives 0.8% (n = 300,000) | protection from apoptosis, % (no concentration beside the values);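 active = Every replicate reaches about 75%, or at least half do and their mean reaches it too, limit read from the data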;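 also: higher means more ATP so stronger rescue from cytokine killing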
CSC inhib – cancer stem cell inhibition; cancer stem cell-like cells viability, luminescence; inhibition, % at 7.5 µM; actives 1.1% (n = 300,000); AID 2717; in the data active = inhibition above about 75%; tested in HMLE shEcad cells
MC4R ag barr – human MC4R agonism via beta-arrestin; P32245; U2OS MC4R beta-arrestin complementation, luminescence; percent of melanotan II response, DMSO zero; activation, % at 8.9 µM; actives 0.98% (n = 360,000);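 active = activation above a per-plate cutoff, the mean activation of sample wells on that plate plus 3 SD, cut at about 8% in these data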
Target sequence (P32245 whole entry, looked up): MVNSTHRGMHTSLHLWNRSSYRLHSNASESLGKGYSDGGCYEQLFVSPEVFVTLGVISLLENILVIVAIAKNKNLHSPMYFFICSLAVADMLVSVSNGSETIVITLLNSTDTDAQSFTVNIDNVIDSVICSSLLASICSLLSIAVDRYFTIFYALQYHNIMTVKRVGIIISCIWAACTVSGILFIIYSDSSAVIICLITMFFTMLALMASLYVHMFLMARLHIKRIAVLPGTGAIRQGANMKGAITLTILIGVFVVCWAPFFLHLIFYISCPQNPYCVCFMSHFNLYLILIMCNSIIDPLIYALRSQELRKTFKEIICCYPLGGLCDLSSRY
MC4R antag cAMP – human MC4R antagonism in cAMP assay. MC4R-expressing cells, MTII-stimulated cAMP, LANCE TR-FRET. actives 0.48% (n = 360,000). inhibition, % at 6.5 µM;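 active = inhibition above its plate's cutoff, the mean of tested wells on that plate plus 3 SD, cut at about 29% in these data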
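Test system: U2OS cells stably expressing human melanocortin 4 receptor (MC4R); also added: Melanotan II challenge; compound: 6.5 µM single dose; timing: 30-min compound preincubation, 1-h Melanotan II challenge, 1-h detection, room temperature; signal: Eu-cAMP/anti-cAMP TR-FRET, emission 671 nm; repeats: one well per compound, no replicates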
TMEM16A inh – blocks the mouse calcium-activated chloride channel TMEM16A; Q8BHY3; HEK293 TMEM16A/YFP iodide influx fluorescence, ionomycin; normalized B-score (activity score, 25-100; higher = stronger inhibition) at 10 µM; actives 1.2% (n = 310,000);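 active = ratio plate-corrected score three or more library SD toward inhibition, starting fluorescence score within five deviations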;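 also: score derived from kinetic fluorescence span divided by baseline fluorescence per well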
TMEM16A act – activators or potentiators of mouse TMEM16A chloride channel; Q8BHY3; HEK293 TMEM16A/YFP-H148Q/I152L, iodide quench fluorescence; hits give low values; B-score at 10 µM; actives 0.3% (n = 340,000); AID 623877;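 active = fluorescence-ratio B-score plate-corrected deviation score at least 3 library SD below zero, with starting fluorescence score within 5 deviations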;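 also: channel opened by trigger with iodide after compound preincubation; score built on the fluorescence ratio of max minus min over baseline; more negative score means more quench and so TMEM16A activation or potentiation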
TMEM16A reconf – TMEM16A (mouse) chloride channel inhibition, re-confirmation; shares compounds with TMEM16A inh; HEK293 TMEM16A/YFP-H148Q, iodide quench fluorescence; ionomycin added to raise cell calcium; inhibition, % at 10 µM; actives 39% (n = 2,300);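 active = mean duplicate percent inhibition, scaled so buffer wells are 0 and the reference blocker 100, over three buffer SD above buffer mean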
HEK293 Ca mobil – alters calcium mobilization in TMEM16A HEK293 cells, counter-screen; shares compounds with TMEM16A inh; TMEM16A/YFP HEK293, Fluo4 calcium mobilization; calcium response (% of ionomycin), % at 10 µM; actives 2% (n = 2,300);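 active = duplicate-averaged calcium signal over 20% of the ionomycin maximum, relative to buffer baseline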;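 also: each well's signal is peak minus trough fluorescence divided by its pre-addition baseline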
YFP-HEK293 quench – parental YFP-HEK293 iodide quench counter-screen activity. ionomycin. YFP ratio F(max-min)/F0 at 10 µM. shares compounds with TMEM16A inh. 2,300 tested, under 10 active;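 active = yellow fluorescent protein signal ratio exceeding the buffer control mean by over 5 SD of those controls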;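 also: ratio is mean of duplicate wells from kinetic YFP trace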
ClC-1 inh – selectivity of TMEM16A inhibitors: inhibition of rat ClC-1 chloride channel; ratio percent, % at 10 µM; 2,300 tested, under 10 active; shares compounds with TMEM16A inh; CHO ClC-1-YFP, iodide influx fluorescence quench; iodide control reads 0, buffer control 100;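 active = duplicate-mean ratio percent above the mean of iodide-only control wells, which defines zero, plus 5 of their SD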;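 also: higher percent means stronger block of ClC-1 iodide influx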
Hits are given with their value; . = inactive; ? = inconclusive; / = no result shown. Hits are enriched below; roughly 3.8% of the tested compounds scored in any of these assays.

SMILES	Beta apoptosis	CSC inhib	MC4R ag barr	MC4R antag cAMP	TMEM16A inh	TMEM16A act	TMEM16A reconf	HEK293 Ca mobil	YFP-HEK293 quench	ClC-1 inh
COC(=O)c1ccccc1NC(=O)N1CCN(c2ccccc2)CC1	.	.	.	.	.	.	/	/	/	/
COc1cc(C2c3cc4c(cc3OC(NCCc3ccccc3)C2C)OCO4)cc(OC)c1OC (centres undefined)	/	/	.	.	/	.	/	/	/	/
O=C(COC(=O)c1ccc(S(=O)(=O)C(F)F)cc1)Nc1ccccc1C(=O)NC1CC1	.	.	.	.	/	.	/	/	/	/
O=C(N=Nc1c(O)[nH]c2ccc(F)cc12)c1ccc(NS(=O)(=O)c2cccs2)cc1	.	/	.	.	/	.	/	/	/	/
CN(CCCC(=O)Nc1ccncc1)S(=O)(=O)c1ccc(Cl)cc1	.	.	.	.	100	.	.	.	.	.
COCCCNc1nc2ccccc2nc1NS(=O)(=O)c1ccc(Cl)cc1	.	.	.	.	.	.	/	/	/	/
Cc1ccc(C(c2nnnn2C2CCCCC2)N(C)C2CCCCC2)cc1 (centres undefined)	.	.	.	.	25	.	.	.	.	.
O=C(Nc1ccccc1)Nc1scc2c1c(=O)oc1ccccc12	.	.	/	/	.	/	.	.	.	.
O=C(N[C@@H](Cc1c[nH]c2ccccc12)C(=O)O)c1ccccc1Cl	.	.	.	.	25	.	.	.	.	.
N#C/C(=C\c1ccccc1[N+](=O)[O-])C(=O)NC1CCCCC1	.	.	.	.	.	.	/	/	/	/
CC(=O)Nc1ccc(Oc2cc(C#N)c(C#N)cc2N2CCCCCC2)cc1	.	.	.	.	100	.	.	.	.	.
CCOc1ccc2c(c1)C(C)=CC(C)(C)N2S(=O)(=O)c1ccc(F)cc1	/	.	.	.	.	.	/	/	/	/
CN(C)c1ncc(S(=O)(=O)c2ccccc2)c(-c2ccccc2Cl)n1	.	.	.	.	100	.	.	.	.	.
CCN1C(=O)/C(=C/C=C2/SCCN2C)SC1=S	.	.	.	.	.	.	24%	.	.	.
O=C(CSc1ccc2ccccc2c1)Nc1ccncc1	.	.	.	.	100	.	17.5%	.	.	.
CCCN(C(=O)c1cccc(S(=O)(=O)N2CCN(C)CC2)c1)c1c(N)n(Cc2ccccc2)c(=O)[nH]c1=O	.	.	.	.	.	.	/	/	/	/
Cc1nn(-c2ccccc2)c(Cl)c1C(=O)Nc1nnc(C2CCCC2)s1	.	.	.	.	25	.	.	.	.	.
CCN(CC)S(=O)(=O)c1ccc(NC(=O)c2ccc(CN3CCOCC3)cc2)cc1	.	.	.	.	100	.	29.5%	.	.	.
CS(=O)(=O)c1ncc(Cl)c(C(=O)Nc2ccc(N3CCOCC3)cc2)n1	.	?	.	.	.	.	/	/	/	/
Cc1cc(C)c(S(=O)(=O)Nc2ccc3c4c(cccc24)CC3)c(C)c1	.	93	.	.	100	.	.	.	.	.
O=C(Nc1ccc(Cc2nc3ccccc3s2)cc1)c1ccncc1	.	.	.	.	25	.	17%	.	.	.
Cc1cc(F)ccc1-c1cc(C(=O)NCc2cccc(C(F)(F)F)c2)[nH]n1	/	/	.	.	/	/	/	/	/	/
O=C(COc1ccc(Br)cc1)Nc1ccc(Cc2ccncc2)cc1	.	.	.	.	100	.	.	.	.	.
CCN1CCN(C(=O)C(C)Oc2ccc(S(=O)(=O)N3CCCC3)cc2C(N)=O)CC1 (centres undefined)	.	.	.	.	/	.	/	/	/	/
N#CCC(C(=O)c1cccnc1)c1ccccc1 (centres undefined)	/	/	.	.	/	/	/	/	/	/
SMILES	Beta apoptosis	CSC inhib	MC4R ag barr	MC4R antag cAMP	TMEM16A inh	TMEM16A act	TMEM16A reconf	HEK293 Ca mobil	YFP-HEK293 quench	ClC-1 inh
COc1ccc(NC(=O)Cc2ccc(Cl)c(Cl)c2)cn1	.	.	.	.	.	.	/	/	/	/
O=C(Nc1cccc(F)c1)N(Cc1ccc(Cl)cc1)CC(O)C(F)(F)F (centres undefined)	.	.	.	.	100	.	77.5%	.	.	.
CC(=O)c1cn(CC(=O)Nc2ccc(C)cc2C)c2ccccc12	.	.	.	.	25	.	20%	.	.	.
COc1cc(/C=C2/C(=O)NN(c3ccc(C)c(Cl)c3)C2=O)cc([N+](=O)[O-])c1O	.	.	.	.	.	.	/	/	/	/
CC(NC(=S)Nc1ccc(S(=O)(=O)N2CCOCC2)cc1)C1CC2CCC1C2 (centres undefined)	.	.	.	.	25	.	.	.	.	.
CC(C)Cc1nnc(NC(=O)C2CCCN(C(=O)c3ccc(Cl)cc3)C2)s1 (centres undefined)	/	/	.	.	/	/	/	/	/	/
CCOc1ccc(C(=O)NCC(C)NC(=O)c2ccc(OCC)cc2)cc1 (centres undefined)	.	.	.	.	25	.	.	.	.	.
CC(C)(C)OC(=O)NN1CC(=O)N2[C@@H](Cc3c([nH]c4ccccc34)C2(C)C)C1=O	.	.	.	.	.	.	/	/	/	/
COc1ccccc1-n1c(=O)oc2ccc(Cl)cc2c1=O	104	/	.	.	25	.	22%	.	.	.
Cc1nn(-c2ccc(Cl)cc2)c2[nH]c(CCl)cc(=O)c12	.	.	.	.	100	.	45.5%	.	.	.
C[C@H]1CN([C@@H](C)CO)C(=O)CCCn2nncc2CO[C@H]1CN(C)C(=O)Nc1cccc(Oc2ccccn2)c1	/	/	.	.	/	/	/	/	/	/
CCN(c1ccccc1)S(=O)(=O)c1cc(NC(=O)Nc2ccccc2C#N)ccc1Cl	.	.	.	.	25	.	.	.	.	.
O=C(CN1CCOCC1)Nc1ccc(Oc2ccccc2)cc1	/	.	.	.	.	.	/	/	/	/
Cc1ccccc1Nc1c(-c2ccccn2)nc2ccccn12	.	.	.	.	.	.	/	/	/	/
Cn1c2c(c(=O)n(C)c1=O)C(c1ccccc1Cl)C(C#N)=C(N)O2 (centres undefined)	.	.	.	.	.	.	/	/	/	/

Compound activity as filed in PubChem.
